Bioassay records (PubChem BioAssay)
OX1R antag-1: antagonists of human orexin 1 receptor (OX1R); Orexin/Hypocretin receptor type 1 (Homo sapiens), O43613; OX1R-expressing cells, FRET antagonist read-out; inhibition, % at 6.6 µM; 330,000 tested, 1.8% active; AID 485270, 2010; in the data active = inhibition mostly above about 38%, no sharp cut-off; inactive = mostly below about 40%;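 note: 0% = agonist challenge alone and 100% = reference antagonist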
Target sequence (O43613 whole entry, looked up): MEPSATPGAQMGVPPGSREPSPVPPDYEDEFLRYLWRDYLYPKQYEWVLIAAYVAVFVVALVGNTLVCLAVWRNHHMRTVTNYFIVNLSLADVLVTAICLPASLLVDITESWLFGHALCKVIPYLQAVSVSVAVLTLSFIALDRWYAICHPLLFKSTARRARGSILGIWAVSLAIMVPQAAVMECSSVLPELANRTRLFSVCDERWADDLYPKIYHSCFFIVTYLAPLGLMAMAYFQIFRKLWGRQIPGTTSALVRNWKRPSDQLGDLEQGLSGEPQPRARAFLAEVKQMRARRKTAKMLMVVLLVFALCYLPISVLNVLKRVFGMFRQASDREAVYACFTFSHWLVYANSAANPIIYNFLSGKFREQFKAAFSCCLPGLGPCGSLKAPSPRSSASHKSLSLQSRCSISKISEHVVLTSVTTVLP
OX1R antag-2: OX1R (HCRTR1) antagonists, primary screen, fluorescence, CHO/OX1R cells, Fluo-8 calcium, orexin A; Orexin/Hypocretin receptor type 1 (Homo sapiens), O43613; Fluo-8 calcium fluorescence; inhibition, % at 5 µM; 330,000 tested, 0.43% active;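 active = inhibition above its plate's threshold, mean inhibition of all tested compounds on the plate plus 3 SD, cut at about 37% in these data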;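 note: 0% = orexin A challenge wells and 100% = SB-334867-A antagonist wells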
TAAR1 ag: human TAAR1 agonists, primary screen, Fluo-8 calcium fluorescence, CHO RD-HGA16 cells; Trace amine-associated receptor 1 (Homo sapiens), Q96RJ0; 360,000 tested, 0.99% active; AID 624467, 2012; vehicle wells 0%, saturating PEA agonist 100%; activation, % at 3 µM;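 active = activation above the mean activation of all test compounds in the run plus 3 SD, cut at about 38% in these data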
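Signal – calcium-sensitive Fluo-8 signal, excitation 470-495, emission 515-575 nm · System – RD-HGA16 (CHO) cells co-expressing Gα16 and hTAAR1 · Incubation – 17-24 h seeding, 75 min 37 °C dye, 30 min RT · Compound dosing – 3 µM single concentration · Repeats – no replicates (n 1)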
TAAR1 antag: human TAAR1 antagonists, primary screen, Fluo-8 calcium fluorescence, CHO RD-HGA16 cells. Trace amine-associated receptor 1 (Homo sapiens), Q96RJ0. antagonist. inhibition, % at 3 µM. 360,000 tested, 1.5% active;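 active = inhibition above a per-plate cutoff, the mean inhibition of test compounds on that plate plus 3 SD, cut at about 49% in these data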;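 note: 0% = DMSO plus EC80 beta-PEA response and 100% = DMSO alone without agonist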
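Material: CHO RD-HGA16 cells bearing hTAAR1; compound dosing: one-point dosing, 3 µM nominal final; schedule: dye loading 75 min at 37 °C, then 30 min room temperature; measured by: calcium fluorescence with Fluo-8; control set: vehicle and agonist controls; replication: n of 1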
GPR7 antagonist: GPR7 receptor antagonists, primary screen, cell-based, fluorescence, single concentration | 290,000 tested, 1.1% active | Neuropeptides B/W receptor type 1 (Homo sapiens), P48145 | inhibition, % at 4.4 µM | GPR7-expressing cells, fluorescence antagonist assay; in the data active = inhibition above about 16%, passing the limit was not always enough;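 note: cells stimulated with the agonist NPW; 0% = agonist with vehicle and 100% = vehicle without agonist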
Target sequence (P48145 whole entry, looked up): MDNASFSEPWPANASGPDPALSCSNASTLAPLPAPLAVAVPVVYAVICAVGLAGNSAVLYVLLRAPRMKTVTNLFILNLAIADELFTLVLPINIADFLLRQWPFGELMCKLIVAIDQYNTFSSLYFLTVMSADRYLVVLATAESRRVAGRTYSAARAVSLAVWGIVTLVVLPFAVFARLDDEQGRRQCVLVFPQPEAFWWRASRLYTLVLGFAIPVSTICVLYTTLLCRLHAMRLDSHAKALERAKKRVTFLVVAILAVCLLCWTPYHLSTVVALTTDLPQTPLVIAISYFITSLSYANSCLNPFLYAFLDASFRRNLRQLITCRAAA
CHO parental Ca: ATP-evoked calcium signal inhibitors, parental CHO, primary screen, counter-screen for OX1R antagonist project, cell-based, fluorescence, Fluo-8 calcium dye. parental CHO-K1, ATP-induced calcium, Fluo-8 fluorescence. inhibition, % at 5.6 µM. 330,000 tested, 0.63% active. AID 463079, 2010;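 active = inhibition above that plate's mean sample inhibition plus 3 SD, cut at about 26% in these data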;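 note: 0% = ATP-challenged DMSO wells and 100% = DMSO wells without ATP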
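Assay system: untransfected parental CHO cell line. Also added: ATP agonist challenge. Dosing: one dose, 5.6 µM nominal. Measured by: Fluo-8 fluorescence. Read-out: % inhibition. Benchmarks: ATP wells versus no-ATP DMSO wells. Repeats: no replicates.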
An asterisk follows results filed as active; / = no result shown. Rows were chosen to be rich in hits. Some 4.6% of all compounds tested hit in one or more screens of this group.

SMILES	OX1R antag-1	OX1R antag-2	TAAR1 ag	TAAR1 antag	GPR7 antagonist	CHO parental Ca
O=C(NCc1ccccn1)c1ccc([N+](=O)[O-])cc1	30.6	-14.2	0.0	8.6	2.9	-5.6
CCOc1ccc([C@@H]2CC=C(C(=O)O)[C@H](c3cccc(Cl)c3)N2S(=O)(=O)c2ccc(C)cc2)cc1	55.2*	-17.7	0.5	15.6	/	3.7
O=[N+]([O-])c1ccc(CSc2ccccn2)cc1	2.0	-4.9	-0.8	4.2	1.8	-5.9
O=C(NCCN1C(=O)S/C(=C\c2cccnc2)C1=O)C1CC(=O)N(Cc2ccco2)C1 (stereo not given)	50.8	-2.9	10.2	-4.6	-3.7	2.9
Cc1noc(C)c1S(=O)(=O)N(C)C[C@H]1Oc2c(NC(=O)C3CCCCC3)cccc2C(=O)N([C@H](C)CO)C[C@@H]1C	11.6	-36.0	1.5	-12.1	/	-19.8
CCOc1ccc(NC(=O)Cn2sc3nc(C)cc(C)c3c2=O)cc1	5.5	51.9*	/	/	-10.4	46.1*
COC(=O)C1=C(C)N(CC(C)C)C(=S)NC1c1ccc(-c2ccccc2)cc1 (stereo not given)	/	/	1.2	-27.4	/	/
Cc1c(C)c2c(OCC(=O)NCc3ccco3)cc3c(c2oc1=O)CCC(C)(C)O3	17.6	-37.7	-0.1	-21.4	0.8	-18.1
CC1COCC(C)N1C1=C(Cl)C(=O)c2ccccc2C1=O (stereo not given)	/	/	41.0*	-23.6	/	/
CC1(c2ccccc2Cl)NC(=O)N(CC(=O)Nc2ccccc2OC(F)F)C1=O (stereo not given)	43.1*	-22.6	5.5	-0.3	-6.9	-17.1
COc1ccc(NC(C)=O)cc1S(=O)(=O)Nc1ccc(S(=O)(=O)N2CCCCC2)cc1	6.4	-11.8	1.8	-7.6	/	0.9
Cc1ccccc1OC(C)C(=O)Nc1ccc(S(=O)(=O)N2CCCC2)cc1 (stereo not given)	15.1	-20.1	6.5	-19.7	-3.8	-12.7
OC(CNc1ccccc1)COc1ccc(OCC(O)CNc2ccccc2)cc1 (stereo not given)	40.3	39.6	26.5	33.5	24.3	49.8*
Cc1ccc(S(=O)(=O)N2CCCCC2)cc1NC(=O)c1cncc(Br)c1	/	/	6.5	-6.5	/	/
CCN(CC)C(=O)COc1ccc(-c2nnc(Nc3ccc(OC)c(C(=O)NC)c3)c3ccccc23)cc1	8.0	-35.4	-1.2	-9.6	18.9*	-24.2
C[C@H](CCC(=O)O)[C@H]1CC[C@H]2[C@@H]3CC[C@@H]4C[C@H](O)CC[C@]4(C)[C@H]3C[C@H](O)[C@]12C	17.1	5.3	4.1	-8.8	/	-4.2
O=C(Cc1ccccc1)Nn1c(O)c(/C=C2\C=Nc3ccccc32)sc1=S	42.8	20.5	22.3	54.3*	0.3	3.7
COc1cc(C(=O)Nc2cccc(NC(=O)c3ccccc3)c2)cc(OC)c1OC	8.3	-15.6	13.8	45.9	-22.1	-15.0
O=C(COC(=O)c1cc(=O)[nH]c2ccccc12)NCc1ccccc1Cl	-0.2	-10.2	4.8	16.0	/	-22.5
O=C(Nc1ccc(Cl)c(C(F)(F)F)c1)[C@@H]1CC=C[C@@H]2CCN(C3CC3)C(=O)[C@@H]21	62.2*	-10.1	10.1	-2.0	/	-26.9
Cc1ccc(N(CC(O)CON=C2c3ccccc3-c3ccccc32)S(C)(=O)=O)cc1 (stereo not given)	54.0*	32.6	9.4	-11.2	4.5	-6.3
CCC(=O)N1CC2(CC(c3cccc([N+](=O)[O-])c3)=NO2)C[C@H]1C(=O)NCC(N)=O (stereo not given in full)	66.0*	-0.3	10.3	-5.1	0.8	-4.7
COC(=O)[C@]12C[C@H](CC(=O)N3CCCCC3)C(=O)N(Cc3ccccc3)C1=C[C@H](C(C)C)O[C@@H]2C1CC1	/	/	-2.3	-37.4	/	/
Cc1cc(C(=O)OCC(=O)Nc2nc(-c3ccccc3)cs2)c(C)o1	65.8*	-9.5	-1.6	17.7	8.3	-10.5
ONC(=Nc1ccccc1)c1ccc(Cl)cc1	2.9	-10.3	3.5	5.8	0.7	-10.9
SMILES	OX1R antag-1	OX1R antag-2	TAAR1 ag	TAAR1 antag	GPR7 antagonist	CHO parental Ca
Cc1cc(C)c2c(=O)n(CC(=O)NCCCN3CCN(c4ccccc4F)CC3)sc2n1	2.3	38.7	/	/	2.2	44.7*
Cc1ccc(C(=O)N2CC(C)CC(C)C2)cc1NC1=NC2CS(=O)(=O)CC2S1 (stereo not given)	-4.1	6.5	1.8	-10.5	1.4	6.5
Cc1cc(C)n2nc(N)c(N=Nc3cccc(Cl)c3)c2n1	50.7*	-16.6	4.9	4.8	-4.4	-2.6
CCOC(=O)C1CSCCS(=O)(=O)N1Cc1cccc(Cl)c1 (stereo not given)	/	/	-0.8	0.7	/	/
Cc1ccc(NC(=O)c2cc(N3C(=O)C=CC3=O)ccc2N2CCOCC2)cc1Cl	5.5	25.5	30.1	51.2*	-4.9	5.6
CC(=O)c1cccc(NC(=O)c2cc(=O)[nH]c3ccccc23)c1	8.1	-37.7	6.0	3.0	-11.6	-8.6
Cc1ccc(S(=O)(=O)N(C)c2ccc(OC(=O)CN3C(=O)NC4(CCCC4)C3=O)cc2)cc1	17.8	-24.4	6.2	12.1	/	-4.8
CSc1sccc1/C=N/O	8.5	0.7	1.5	-0.5	5.7	3.2
CC(C)COc1ncnc2c1sc1nc3c(cc12)COC(C)(C)C3	2.5	-12.3	/	/	-2.0	-11.9
O=[N+]([O-])c1ccc(N2CCN(c3ccccc3)CC2)nc1	17.9	0.5	1.8	7.0	25.2	-5.4
CCN(CC)S(=O)(=O)c1cc(NC(=O)CCc2c(C)noc2C)ccc1C	22.1	14.7	2.0	-4.0	/	-11.5
CCOc1ccc2c(c1)sc(N)[n+]2Cc1cc(C)cc2cccnc12	11.0	-10.1	24.7	-6.8	35.4*	-7.9
O=C(NCCc1ccccc1)c1ccc(NC(=O)C2CCCCC2)cc1	/	/	4.9	48.9*	/	/
Cc1nc2c(OCCC3CCCCC3)cccn2c1N(C)C(=O)CCC1CCCC1	/	/	6.1	-5.3	/	/
Cc1ccc(OCC(=O)Nc2ccc([N+](=O)[O-])cn2)cc1C	17.8	-7.5	-4.8	4.3	-1.6	41.6*
CCN1/C(=C/C(C)=C/c2sc3ccccc3[n+]2CC)Sc2ccccc21	63.3*	94.7*	16.6	32.4	2.1	87.1*
Nc1cc(OC(=O)c2cccs2)nn1S(=O)(=O)c1ccc(F)cc1	13.1	-24.7	41.5*	-1.6	-8.8	-13.2
Fc1cccc2sc(Nc3nc4cc5c(cc4s3)OCCO5)nc12	48.2	24.8	12.2	11.6	-13.6	-13.3
O=C1NC(=Nc2ccccc2Cl)S/C1=C\c1cc([N+](=O)[O-])ccc1O	72.5*	7.3	11.5	26.6	-9.6	14.4
COc1cccc(CNC23CC4CC(CC(C4)C2)C3)c1OCc1ccccc1	12.5	-24.5	13.5	-16.4	39.1*	8.8
